Measurements taken from ChEMBL document CHEMBL4706594, “Targeting the aryl hydrocarbon receptor with a novel set of triarylmethanes” (Eur J Med Chem, 2020).

What was measured:
[1] = biological target: T1, Aryl hydrocarbon receptor (Homo sapiens, UniProt P35869); experiment: Antagonist activity at AhR in human HepG2 cells co-transfected with pSELECT-zeo-Lucia and CYP1A1 assessed as inhibition of FICZ-induced receptor transactivation at 30 uM incubated for 24 hrs by luciferase reporter gene assay relative to control; assay type: cell-based; details: hepg2, 24 h
T1 sequence (P35869 whole entry): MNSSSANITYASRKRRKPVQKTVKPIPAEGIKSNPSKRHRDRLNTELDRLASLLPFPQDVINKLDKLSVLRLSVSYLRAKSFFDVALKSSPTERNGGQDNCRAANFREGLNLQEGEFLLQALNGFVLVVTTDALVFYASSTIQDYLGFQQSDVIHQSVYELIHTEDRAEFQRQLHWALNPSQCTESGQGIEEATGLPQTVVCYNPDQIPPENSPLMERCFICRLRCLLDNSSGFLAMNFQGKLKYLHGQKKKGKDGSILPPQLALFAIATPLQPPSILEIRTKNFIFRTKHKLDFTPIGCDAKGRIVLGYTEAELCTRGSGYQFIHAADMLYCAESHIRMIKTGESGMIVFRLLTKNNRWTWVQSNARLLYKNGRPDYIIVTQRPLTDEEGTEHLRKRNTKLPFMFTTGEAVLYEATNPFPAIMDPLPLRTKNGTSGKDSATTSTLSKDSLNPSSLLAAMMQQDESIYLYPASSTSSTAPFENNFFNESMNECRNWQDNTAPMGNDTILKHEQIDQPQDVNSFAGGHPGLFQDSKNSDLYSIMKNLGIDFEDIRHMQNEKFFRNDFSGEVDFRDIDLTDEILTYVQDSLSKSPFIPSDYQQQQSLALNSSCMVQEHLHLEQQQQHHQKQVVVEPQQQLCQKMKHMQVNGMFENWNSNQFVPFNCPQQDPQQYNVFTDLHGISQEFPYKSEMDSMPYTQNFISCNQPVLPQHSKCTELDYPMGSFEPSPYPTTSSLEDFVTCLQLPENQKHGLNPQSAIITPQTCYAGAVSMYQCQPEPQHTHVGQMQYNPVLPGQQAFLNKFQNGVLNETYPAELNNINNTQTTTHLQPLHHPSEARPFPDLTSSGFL

[2] = biological target: T1, Aryl hydrocarbon receptor; experiment: Antagonist activity at AhR in human HepG2 cells assessed as inhibition of FICZ-induced AhR transcriptional activity incubated for 24 hrs by Quanti-Luc reagent based luminescence assay; assay type: cell-based
[3] = biological target: T1, Aryl hydrocarbon receptor; details: HepG2, human, 24 h, read-out: RUmax
[4] = biological target: T1, Aryl hydrocarbon receptor; experiment: Agonist activity at AhR in human HepG2 cells co-transfected with pSELECT-zeo-Lucia and CYP1A1 assessed as induction of receptor transactivation incubated for 24 hrs by luciferase reporter gene assay; assay type: cell-based
[5] = biological target: T1, Aryl hydrocarbon receptor; details: HepG2, human, 24 h, read-out: RUmax; remark: listed apart in the source
[6] = tested on: HepG2; experiment: Cytotoxicity against human HepG2 cells harboring AhR assessed as reduction in cell viability at 0.1 to 10 uM measured for 24 to 72 hrs by MTT assay; assay type: cell-based; details: hepg2, 10 µM, dose lower 0.1 µM, time lower 24 hrs, dose upper 10 µM, time upper 72 hrs
Summary of the method: (§1)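 AhR-HepG2 cells were treated for 24–72 h with compounds at 0.1, 1.0, 5.0 and 10.0 µM, some also at 2.5 and 7.5 µM. MTT at 0.5 mg/mL was added and plates incubated at 37 °C. Formazan was dissolved in DMSO and absorbance read at 490 nm. Viability below 85% of vehicle counted as cytotoxic. One-way ANOVA with Dunnett's test; mean ± SEM, n≥3.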

[7] = biological target: T1, Aryl hydrocarbon receptor; details: HepG2, human, 24 h, read-out: RUmax; remark: listed apart in the source
[8] = Cytotoxicity against human HepG2 cells harboring AhR assessed as reduction in cell viability at > 5 uM measured for 24 hrs by MTT assay relative to control; assay type: cell-based; details: read-out: INH; summary of the method: as §1
[9] = biological target: T1, Aryl hydrocarbon receptor; details: HepG2, human, 24 h, read-out: RUmax; remark: listed apart in the source
[10] = biological target: T1, Aryl hydrocarbon receptor; details: HepG2, human, 24 h, read-out: RUmax; remark: listed apart in the source
[11] = tested on: HepG2; experiment: Cytotoxicity against human HepG2 cells harboring AhR assessed as reduction in cell viability at 0.1 to 10 uM measured after 24 hrs by MTT assay; assay type: cell-based; details: hepg2, 24 h, dose 0.1-10 µM; summary of the method: as §1

SMILES	EC50 [4] [µM]	activity at 10 µM [5] [%]	inhibition at 10 µM [7] [%]	also measured
Cc1ccccc1/N=N/c1ccc(NC(=O)c2ccnn2C)c(C)c1	–	–	–	RUmax [1]: 54.5%; IC50 [2]: 2430 nM
O=Cc1c2[nH]c3ccccc3c2cc2[nH]c3ccccc3c12	–	–	–	Emax at 18 µM [3]: 100%
Oc1ccc(C(c2ccccn2)c2c(O)ccc3ccccc23)cc1 (stereo not drawn)	–	–	–	Activity [6]: Non-Toxic
Cc1ccc(C(c2ccccn2)c2ccccc2O)cc1 (stereo not drawn)	> 100	6.93	114	–
Oc1ccccc1C(c1ccc(Cl)cc1)c1ccccn1 (stereo not drawn)	> 1000	7.18	115	–
CC(=O)Oc1ccc(C(c2ccccn2)c2c[nH]c3ccccc23)cc1 (stereo not drawn)	–	–	–	Activity [6]: Non-Toxic
Oc1ccc(C(c2ccccn2)c2cccs2)cc1 (stereo not drawn)	–	–	–	Activity [6]: Non-Toxic
Oc1ccccc1C(c1ccc(Br)cc1)c1ccccn1 (stereo not drawn)	> 1000	7.99	117	–
Oc1ccc(C(c2ccc(Cl)cc2)c2ccccn2)cc1 (stereo not drawn)	> 100	6.59	–	–
COc1ccc(C(c2ccccn2)c2c[nH]c3ccccc23)cc1 (stereo not drawn)	21.7	114	–	Activity [6]: Non-Toxic
COc1ccc(C(c2ccccn2)c2c(O)ccc3ccccc23)cc1 (stereo not drawn)	–	–	–	Activity [6]: Non-Toxic
CC(=O)Oc1ccc(C(c2ccccn2)c2c(OC(C)=O)ccc3ccccc23)cc1 (stereo not drawn)	> 200	5.17	144	–
COc1ccc(C(c2ccccn2)c2cccs2)cc1 (stereo not drawn)	> 50	10.5	137	Activity [6]: Non-Toxic
Oc1ccccc1C(c1ccc(F)cc1)c1ccccn1 (stereo not drawn)	> 1000	6.89	112	–
COc1ccc(C(O)(c2ccccn2)c2ccc3ccccc3n2)cc1 (stereo not drawn)	–	–	–	Activity [6]: Non-Toxic
CC(C)(C)c1ccc(C(c2ccccn2)c2ccccc2O)cc1 (stereo not drawn)	> 1000	6.81	–	–
CC(=O)Oc1ccc(C(c2ccc(C(C)(C)C)cc2)c2cccc[n+]2[O-])cc1 (stereo not drawn)	–	–	–	cytotoxicity at 24 h [8]: 50%; activity at 1 µM [9]: 6.1%; inhibition at 1 µM [10]: 120%
Oc1ccc(C(c2ccc(Br)cc2)c2ccccn2)cc1 (stereo not drawn)	> 100	7.71	–	–
COc1ccc(C(c2ccccn2)n2nnc3ccccc32)cc1 (stereo not drawn)	> 100	8.86	–	–
CC(=O)Oc1ccc(C(c2ccc(C(C)(C)C)cc2)c2ccccn2)cc1 (stereo not drawn)	–	–	–	cytotoxicity at 24 h [8]: 50%; activity at 1 µM [9]: 5.32%; inhibition at 1 µM [10]: 113%
CC(=O)Oc1ccc(C(c2ccccn2)n2nnc3ccccc32)cc1 (stereo not drawn)	> 100	9.23	142	–
CC(=O)Oc1ccc(C(c2ccc(C(F)(F)F)cc2)c2ccccn2)cc1 (stereo not drawn)	–	–	–	cytotoxicity at 24 h [8]: 50%; activity at 1 µM [9]: 7.71%; inhibition at 1 µM [10]: 117%
CC(C)(C)c1ccc(C(c2ccc(O)cc2)c2ccccn2)cc1 (stereo not drawn)	–	–	–	cytotoxicity at 24 h [8]: > 90%; activity at 1 µM [9]: 6.89%; inhibition at 1 µM [10]: 113%
COc1ccc(C(O)(c2ccc(C(F)(F)F)cc2)c2ccccn2)cc1 (stereo not drawn)	52	26.6	–	Activity [6]: Non-Toxic; Activity [11]: Toxic

More lines, main results first:

EC50 [4] [µM]	activity at 10 µM [5] [%]	inhibition at 10 µM [7] [%]	SMILES	also measured
> 100	9.42	–	CC(=O)Oc1ccc(C(c2ccc(C)cc2)c2ccccn2)cc1 (stereo not drawn)	–
> 1000	6.32	143	CC(=O)Oc1ccc(C(c2ccc(Br)cc2)c2ccccn2)cc1 (stereo not drawn)	–
> 200	7.78	78.8	CC(=O)Oc1ccc(C(c2ccc(Cl)cc2)c2cccc[n+]2[O-])cc1 (stereo not drawn)	–
> 100	7.09	139	Cc1ccc(C(c2ccc(O)cc2)c2ccccn2)cc1 (stereo not drawn)	–
> 200	6.28	93.3	CC(=O)Oc1ccc(C(c2ccc(C)cc2)c2cccc[n+]2[O-])cc1 (stereo not drawn)	–
> 100	8.77	118	CC(=O)Oc1ccc(C(c2ccc(F)cc2)c2ccccn2)cc1 (stereo not drawn)	–
> 1000	6.51	92.4	CC(=O)Oc1ccc(C(c2ccc(F)cc2)c2cccc[n+]2[O-])cc1 (stereo not drawn)	–
> 400	7.79	–	Oc1ccc(C(c2ccc(F)cc2)c2ccccn2)cc1 (stereo not drawn)	–
> 100	8.8	106	CC(=O)Oc1ccc(C(c2ccc(Br)cc2)c2cccc[n+]2[O-])cc1 (stereo not drawn)	–
> 1000	6.26	128	CC(=O)Oc1ccc(C(c2ccc(Cl)cc2)c2ccccn2)cc1 (stereo not drawn)	–
> 1000	6.58	107	CC(=O)Oc1ccc(C(c2ccc(OC(C)=O)cc2)c2ccccn2)cc1 [BISACODYL]	–
